An excerpt weighted towards active compounds, which were near 2% of everything screened.
SR-BI uptake up – activators of SR-BI mediated HDL lipid uptake; CHO ldlA[mSR-BI] cells, DiI-HDL uptake fluorescence, 3 h; 100 = double the neutral-control signal; activation, % at 12.5 µM; 320,000 compounds, 0.096% hits;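 active means mean replicate activation of at least 60% and every replicate at or above 60%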;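 further: 0% = median plate neutral-control signal and 100% = twice that signal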
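Test system: SR-BI-overexpressing, LDLR-lacking CHO cells. Measured by: DiI fluorescence, bottom read. Medium: Ham's F12 with 0.5% BSA, HEPES 25 mM, pH 7.4. Timing: 3 h uptake period with compound, 37 °C.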
Xi reactivation – reactivates the inactive X chromosome in mouse fibroblasts; activation, % at 7.58 µM; 360,000 compounds, 0.055% hits; XiGFP mouse fibroblasts, % GFP-positive cells imaging, 3 d; cells co-treated with 5-aza-dC sensitizer; scaled so ellipticine positive control = 100%; AID 743238;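 active means mean normalized replicate activation at least 10% and every replicate at or above 10%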;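 further: 0% = median of on-plate neutral control wells and 100% = ellipticine 6 µM median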
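Assay system – SV40-immortalized XiGFP fibroblast cells, line 68-5-11 · Buffer or medium – DMEM supplemented with 5-aza-dC as sensitizing agent · Dosing – one concentration, pinned · Benchmarks – positive control ellipticine, 6 µM final · Times – 3 days compound exposure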
SR-BI DiI inh – mouse SR-BI HDL lipid transfer inhibition | inhibition, % at 12.5 µM | Q61009 | 320,000 compounds, 0.96% hits | ldlA[mSR-BI] CHO cells, DiI-HDL uptake fluorescence, 3 h;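 active means mean replicate inhibition of at least 70% and a set share of replicates each scoring 70 or more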;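 further: 0% = median of neutral control wells and 100% = median of positive control wells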
sPLA2-III inh – Inhibits HGIII-sPLA2 liposome hydrolysis, primary screen | QFRET BODIPY PC-A2 liposome hydrolysis, fluorescence | inhibition, % at 12.2 µM | 370,000 compounds, 0.56% hits | AID 743126;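 active means inhibition above mean plus 3 SD of compounds lying within the high and low control bounds, cut at about 19% in these data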;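 further: 0% = median of test compound wells and 100% = no enzyme DMSO wells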
ARNT TACC3 PPI – disrupts binding between human ARNT and TACC3; inhibition, % at 9.99 µM; Q9Y6A5; AlphaScreen His-ARNT PAS-B/GST-TACC3 binding, luminescence; TACC3 fragment carries E629A point mutation; AID 623870; 390,000 compounds, 0.66% hits;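 active means mean inhibition of replicates at least 50% and at least half of replicates each reaching 50%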;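 further: 0% = complete ARNT plus TACC3 wells and 100% = ARNT alone without TACC3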
NSD2 HMT inh – blocks human histone methyltransferase NSD2. NSD2 peptide methylation, AlphaScreen, 120 min. inhibition, % at 12.5 µM. 310,000 compounds, 0.54% hits; in the data active means inhibition above about 50%
Target sequence (O96028 whole entry, looked up): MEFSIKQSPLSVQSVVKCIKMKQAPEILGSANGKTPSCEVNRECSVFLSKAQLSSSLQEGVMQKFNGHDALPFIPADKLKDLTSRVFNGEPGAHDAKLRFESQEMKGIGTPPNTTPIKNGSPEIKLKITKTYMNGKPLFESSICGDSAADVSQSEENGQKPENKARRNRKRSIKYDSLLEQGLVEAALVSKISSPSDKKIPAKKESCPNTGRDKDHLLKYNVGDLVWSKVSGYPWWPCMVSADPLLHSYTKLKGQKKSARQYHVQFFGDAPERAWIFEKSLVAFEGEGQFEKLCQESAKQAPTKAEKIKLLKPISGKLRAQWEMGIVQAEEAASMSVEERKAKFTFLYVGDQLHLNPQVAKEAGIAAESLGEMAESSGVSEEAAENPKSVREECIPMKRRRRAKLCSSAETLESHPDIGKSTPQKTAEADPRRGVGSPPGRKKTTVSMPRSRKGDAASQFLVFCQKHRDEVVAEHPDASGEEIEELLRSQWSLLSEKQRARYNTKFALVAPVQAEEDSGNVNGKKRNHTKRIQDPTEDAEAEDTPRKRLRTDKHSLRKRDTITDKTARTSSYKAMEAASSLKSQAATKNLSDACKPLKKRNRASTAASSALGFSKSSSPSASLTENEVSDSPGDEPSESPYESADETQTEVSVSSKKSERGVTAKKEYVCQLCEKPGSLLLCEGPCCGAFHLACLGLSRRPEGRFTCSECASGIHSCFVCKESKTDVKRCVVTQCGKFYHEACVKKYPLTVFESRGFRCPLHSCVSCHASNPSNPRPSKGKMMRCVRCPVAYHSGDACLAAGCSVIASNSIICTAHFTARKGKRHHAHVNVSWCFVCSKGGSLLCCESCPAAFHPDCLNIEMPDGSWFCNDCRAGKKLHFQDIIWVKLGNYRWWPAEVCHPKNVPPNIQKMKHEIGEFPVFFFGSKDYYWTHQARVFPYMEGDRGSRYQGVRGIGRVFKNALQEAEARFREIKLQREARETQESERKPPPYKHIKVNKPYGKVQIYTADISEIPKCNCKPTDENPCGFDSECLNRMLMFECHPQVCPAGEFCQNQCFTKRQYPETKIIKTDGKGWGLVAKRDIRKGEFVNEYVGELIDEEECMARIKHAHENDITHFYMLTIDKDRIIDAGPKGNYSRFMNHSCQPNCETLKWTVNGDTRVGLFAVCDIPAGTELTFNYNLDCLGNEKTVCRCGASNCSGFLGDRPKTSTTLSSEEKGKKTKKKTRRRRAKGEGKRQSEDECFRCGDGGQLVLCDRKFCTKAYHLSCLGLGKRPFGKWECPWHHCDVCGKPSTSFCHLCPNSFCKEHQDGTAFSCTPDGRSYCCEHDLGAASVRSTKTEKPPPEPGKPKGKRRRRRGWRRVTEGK
Active calls of the source: *; / = no result shown; + = active, no number.

SMILES	SR-BI uptake up	Xi reactivation	SR-BI DiI inh	sPLA2-III inh	ARNT TACC3 PPI	NSD2 HMT inh
Cc1cccc(NC(=O)/C=C/c2ccc([N+](=O)[O-])s2)c1	-55	81*	55	1	1	15
Cc1ccc(NC2=C(N3CCOCC3)C(=O)c3ccccc3C2=O)cc1	-60	/	60	3	62*	101*
O=c1c2c(nc3c(-c4ccccc4)c[nH]n13)CCC2	6	/	-6	3	6	0
COc1ccc(-c2nnc(SCC(=O)Nc3ccc(Cl)cc3)n2C)cc1	-17	/	17	3	-3	-1
Cn1cnc(S(=O)(=O)N2CCCCN3[C@H](CO)[C@@H](c4ccc(-c5ccccc5)cc4)[C@@H]3C2)c1	/	0	/	/	2	/
C[C@@H]1CN([C@@H](C)CO)C(=O)c2cccc(NC(=O)c3ccncc3)c2O[C@@H]1CN(C)Cc1ccc(-c2ccccc2)cc1	0	0	0	-12	-2	/
O=C(Nc1ccccc1)c1cccc(NC(=O)c2ccco2)c1	-13	0	13	-4	-4	0
Oc1c(CN2CCc3ccccc3C2)cc(Cl)c2cccnc12	-36	/	36	/	58*	/
O=C(COc1ccc(Cl)cc1Cl)NNC(=S)NC(=O)c1ccco1	10	0	-10	-6	-2	-2
Cc1ccc(S(=O)(=O)N(C(=O)c2ccncc2)c2ccc(OC(=O)c3ccncc3)c3ccccc23)cc1	430*	1	-430	-16	-6	-3
Cc1cc(C)nc(N(C#N)CC(=O)N2CCC(C(N)=O)CC2)n1	/	/	-29	0	-2	-2
C[C@@H]1CCCCO[C@H](CN(C)S(=O)(=O)c2ccc(F)cc2)[C@H](C)CN([C@@H](C)CO)C(=O)c2cc(NC(=O)Cc3ccccc3)ccc2O1	/	0	/	/	3	/
C=CCn1c(SCC(=O)c2ccc(O)c(O)c2)nnc1-c1cccc(C)c1	-12	0	12	0	3	/
Cc1cccc(C)c1NC(=O)C1C(c2ccc3c(c2)OCO3)=Nc2ccccc2N1C(=O)c1cccc2ccccc12 (centres undefined)	/	0	/	-1	/	/
CCC(=O)Nc1cccc(C2=NN(c3ccccc3)C(c3ccc(OC)cc3)C2)c1 (centres undefined)	-70	0	70*	-5	-20	-13
CC(=O)Nc1scc(C)c1-c1nc2ccccc2s1	-51	0	51	12	-9	1
COCC#Cc1ccc2c(c1)O[C@@H](CN(C)C)[C@H](C)CN([C@H](C)CO)S2(=O)=O	/	0	/	/	-4	/
CCC(C)NCC(=O)Nc1cc(S(=O)(=O)N(CC)c2ccccc2)ccc1Cl (centres undefined)	-72	0	72*	-9	-1	5
Cc1c(C(=O)Nc2ccc(F)c(F)c2)oc2ccc(S(=O)(=O)N3CCCCC3)cc12	-75	/	75*	12	-8	-2
Cc1ccc(-c2ccc(/C=N/NC(N)=S)o2)cc1	-96	0	96*	11	11	2
CCCCOC(=O)c1ccc(Nc2ncnc3nc[nH]c23)cc1	-4	0	4	-7	1	/
CCOC(=O)Nc1ccc2c(c1)C(=NNC(N)=S)c1ccccc1-2	-83	0	83*	-26	/	-2
O=C(C1CC1)N1CC(=O)N2[C@H](CO)[C@H](c3ccc(C#Cc4cccc(F)c4)cc3)[C@H]2C1	/	0	/	/	/	/
CC1(C)OC(c2ccccc2)=C/C(=C/C=N/NC(=O)c2ccncc2)O1	-90	0	90*	13	31	3
O=C(O)c1cccc(NC(=O)c2cc(S(=O)(=O)N3CCOCC3)cs2)c1	10	0	-10	-1	-1	0
SMILES	SR-BI uptake up	Xi reactivation	SR-BI DiI inh	sPLA2-III inh	ARNT TACC3 PPI	NSD2 HMT inh
COc1ccccc1CCC(=O)Nc1ccc2c(c1)CN(Cc1ccc(C)o1)CC2	-81	0	81*	-8	8	1
COc1cc(NC(=O)c2ccccc2F)ccc1NC(=O)c1ccccc1Cl	-93	0	93*	5	/	-1
Cc1c(NC(=O)c2cc(-c3ccccc3)nc3ccccc23)c(=O)n(-c2ccccc2)n1C	-77	0	77*	0	2	-3
COc1ccc(C(=O)NNC(=O)c2cc3ccccc3cc2O)cc1	-115	0	115*	12	3	-2
Cc1ccc(/C=N\NC(=O)Cc2noc3ccccc23)cc1	11	0	-11	-9	11	-3
O=C(c1ccccn1)N1CC[C@H]2[C@H](CO)Nc3ccc(Br)cc3[C@H]21	/	0	/	/	9	/
CCCCNC(=O)N1CCC(CCC(=O)N(C)Cc2ccccc2)CC1	5	0	-5	-2	-1	-4
CCN(c1ccc(NC(=O)COC(=O)/C=C/c2cccs2)cc1)C(C)C	-9	0	9	-4	7	-3
CC1(C)Cc2nc3sc4c(NCCO)ncnc4c3cc2CS1	-79	0	79*	2	10	0
O=C(NCc1ccccn1)C(=O)NCC(c1ccco1)N1CCN(c2ccc(F)cc2)CC1 (centres undefined)	/	0	/	-4	12	-2
Cc1nn(-c2ccccc2)c(N2CCCC2)c1/C=N/NC(=O)c1cc(-c2cccnc2)nc2ccccc12	-89	0	89*	-1	16	1
Cc1cc(C)n2nc(SC(C)C(=O)Nc3ccccc3F)nc2n1 (centres undefined)	-5	0	5	2	+	-1
O=C(Nc1ccccc1Cl)c1ccc2c(c1)N(Cc1ccc(F)cc1)C(=O)CS2=O (centres undefined)	-82	0	82*	-16	-1	/
COCCn1nnnc1C(c1cccs1)N1CCN(c2ccccc2)CC1 (centres undefined)	-83	/	83*	-1	-2	0
Cc1cc(C)n2c(Nc3c(C)cccc3C)c(-c3ccccn3)nc2n1	/	0	/	2	/	/
Cc1[nH]n(-c2ccccc2)c(=O)c1C(C[N+](=O)[O-])c1ccc(Br)cc1 (centres undefined)	-1	/	1	0	48*	32
Cc1[nH][nH]c(=O)c1C(c1ccc(-c2cccc(Cl)c2)o1)c1c(C)[nH][nH]c1=O	4	/	-4	/	50*	/
COc1ccccc1CNC(=O)CSc1ccc(-c2cccs2)nn1	-1	0	1	3	15	3
COc1ccc(/C=C/c2c(-c3ccc(OC)cc3)oc3ccccc23)cc1	-78	0	78*	5	-18	/
